One may read the Kp as tissue or fluid exposure divided by exposure in the circulation.

Data set [1] relates to MRGPRX1. As to conditions: NIH MLPCN; cited from earlier work.
In data set [2] the test system is MRGPRX1. Conditions: cited from earlier work.
Data set [3] is described as follows: Metabolite identification in human liver microsomes. It is filed as in vitro ADME. Conditions: 60 min. For orientation: Liver microsomes are a subcellular fraction often used to study metabolism.
The target in data set [4] is T1, human MRGPRX1 (Homo sapiens, UniProt Q96LB2). Description: MRGPRX1 intrinsic agonist activity in the absence of BAM8–22. Conditions: at concentrations up to 100 μM in the absence of BAM8–22. It is filed as cell-based. The method, boiled down: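 Same stable human MRGPRX1 HEK293 FLIPR format: 25,000 cells/well for 2 days, then 2 μM Fluo-4 AM with 1% Trypan Red in HBSS for 50 min at 37°C and 10 min at room temperature. Serially diluted test compound added in HBSS alone, with HBSS as negative control and BAM8–22 as positive control. Max–min fluorescence recorded over 2 min.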

Data set [5] in a line: In vivo pharmacokinetics in mice after oral administration. Conditions: for Kp: male, CD-1, mouse, po, 100 mg/kg, Tissue-to-plasma ratio (by AUC). The method, boiled down:
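Male CD1 mice (25–30 g, n=3) dosed by oral gavage at 100 mg/kg in 5% dimethylacetamide/10% Cremophor EL/10% Tween80/25% PEG400/50% water. Killed at 0.25–6 h; cardiac blood taken to plasma, spinal cord and brain flash-frozen. Acetonitrile extraction with losartan internal standard, then LC/MS/MS. Calibration 0.01–10 nmol/mL in naïve matrix, 1/x-weighted linear regression.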

In data set [6] the target is T2, MRGPRX2 (Homo sapiens, UniProt Q96LB1).
T2 sequence (Q96LB1 1-330): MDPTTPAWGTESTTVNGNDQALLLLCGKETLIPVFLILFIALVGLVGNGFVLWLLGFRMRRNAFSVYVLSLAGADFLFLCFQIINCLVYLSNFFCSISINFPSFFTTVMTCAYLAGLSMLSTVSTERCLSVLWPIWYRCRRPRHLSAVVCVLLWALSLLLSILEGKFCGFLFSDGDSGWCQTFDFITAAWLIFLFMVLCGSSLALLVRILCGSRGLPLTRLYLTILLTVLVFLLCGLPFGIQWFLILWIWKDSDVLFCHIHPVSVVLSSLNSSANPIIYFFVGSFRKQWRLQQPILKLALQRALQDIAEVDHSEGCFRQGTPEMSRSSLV
It is filed as cell-based.

The subject of data set [7] is panel of 44 selected targets (Eurofins Cerep SafetyScreen 44). Description: Off-target panel of 44 selected targets. As to conditions: at 10 μM.
Data set [8] concerns the target hERG channel (Homo sapiens, UniProt Q12809). Put plainly: hERG channel in Eurofins Cerep SafetyScreen 44. As to conditions: at 10 μM. (hERG is a cardiac potassium channel; its block is linked to QT prolongation.)
Data set [9] relates to humanized MRGPRX1 mice. It is filed as in vivo. As to conditions: 100 mg/kg oral, 0–1 hour post-drug.
In data set [10] the test system is naïve MRGPRX1 mice. Description: Open field test in naïve MRGPRX1 mice. As to conditions: 100 mg/kg, po, compared to pre-drug. It is filed as in vivo.
Data set [11] concerns naïve MRGPRX1 mice. Description: Rotarod test in naïve MRGPRX1 mice. It is filed as in vivo. Conditions: 100 mg/kg, po, vs vehicle-treated group and pre-treatment values. For orientation: The rotarod test checks motor coordination on a turning rod.
The test system of data set [12] is humanized MRGPRX1 mice. Put plainly: Sciatic nerve chronic constriction injury. It is filed as in vivo. As to conditions: 100 mg/kg, po. The method, boiled down:
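Humanized MRGPRX1 mice of both sexes (2–3 months, 20–30 g) under 2% isoflurane; left sciatic nerve loosely ligated with three sutures proximal to the branching point. Test compound given at 100 mg/kg po, vehicle as control. Hargreaves heat paw withdrawal latency measured before and after dosing on days 12 and 26 post-CCI (n=4–5/group). Two-way mixed-model ANOVA with Bonferroni; mean + SD.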

Data set [13] addresses T1, human MRGPRX1. It is filed as cell-based. Conditions: MRGPRX1 PAM potency. The essentials: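 Stable human MRGPRX1 HEK293 cells seeded at 25,000/well and grown 2 days. Loaded with 2 μM Fluo-4 AM plus 1% Trypan Red in HBSS for 50 min at 37°C, then 10 min at room temperature. Serial HBSS dilutions of test compound added with EC20 BAM8–22; FLIPR read for 2 min as max–min fluorescence. […] Mean ± SEM, ≥3 experiments in quadruplicate.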

Setting [14] is: spinal cord, 100 mg/kg po (table).

T1 sequence (Q96LB2 whole entry): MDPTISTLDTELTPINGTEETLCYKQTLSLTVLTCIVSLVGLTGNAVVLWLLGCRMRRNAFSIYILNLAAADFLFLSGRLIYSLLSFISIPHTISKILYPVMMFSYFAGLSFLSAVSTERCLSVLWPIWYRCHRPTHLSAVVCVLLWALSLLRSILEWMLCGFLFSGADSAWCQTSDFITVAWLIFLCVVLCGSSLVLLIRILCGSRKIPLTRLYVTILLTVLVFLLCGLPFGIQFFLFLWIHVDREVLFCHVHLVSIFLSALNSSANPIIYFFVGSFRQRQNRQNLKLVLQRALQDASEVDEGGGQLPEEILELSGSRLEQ
Chain of hERG channel (Q12809 whole entry): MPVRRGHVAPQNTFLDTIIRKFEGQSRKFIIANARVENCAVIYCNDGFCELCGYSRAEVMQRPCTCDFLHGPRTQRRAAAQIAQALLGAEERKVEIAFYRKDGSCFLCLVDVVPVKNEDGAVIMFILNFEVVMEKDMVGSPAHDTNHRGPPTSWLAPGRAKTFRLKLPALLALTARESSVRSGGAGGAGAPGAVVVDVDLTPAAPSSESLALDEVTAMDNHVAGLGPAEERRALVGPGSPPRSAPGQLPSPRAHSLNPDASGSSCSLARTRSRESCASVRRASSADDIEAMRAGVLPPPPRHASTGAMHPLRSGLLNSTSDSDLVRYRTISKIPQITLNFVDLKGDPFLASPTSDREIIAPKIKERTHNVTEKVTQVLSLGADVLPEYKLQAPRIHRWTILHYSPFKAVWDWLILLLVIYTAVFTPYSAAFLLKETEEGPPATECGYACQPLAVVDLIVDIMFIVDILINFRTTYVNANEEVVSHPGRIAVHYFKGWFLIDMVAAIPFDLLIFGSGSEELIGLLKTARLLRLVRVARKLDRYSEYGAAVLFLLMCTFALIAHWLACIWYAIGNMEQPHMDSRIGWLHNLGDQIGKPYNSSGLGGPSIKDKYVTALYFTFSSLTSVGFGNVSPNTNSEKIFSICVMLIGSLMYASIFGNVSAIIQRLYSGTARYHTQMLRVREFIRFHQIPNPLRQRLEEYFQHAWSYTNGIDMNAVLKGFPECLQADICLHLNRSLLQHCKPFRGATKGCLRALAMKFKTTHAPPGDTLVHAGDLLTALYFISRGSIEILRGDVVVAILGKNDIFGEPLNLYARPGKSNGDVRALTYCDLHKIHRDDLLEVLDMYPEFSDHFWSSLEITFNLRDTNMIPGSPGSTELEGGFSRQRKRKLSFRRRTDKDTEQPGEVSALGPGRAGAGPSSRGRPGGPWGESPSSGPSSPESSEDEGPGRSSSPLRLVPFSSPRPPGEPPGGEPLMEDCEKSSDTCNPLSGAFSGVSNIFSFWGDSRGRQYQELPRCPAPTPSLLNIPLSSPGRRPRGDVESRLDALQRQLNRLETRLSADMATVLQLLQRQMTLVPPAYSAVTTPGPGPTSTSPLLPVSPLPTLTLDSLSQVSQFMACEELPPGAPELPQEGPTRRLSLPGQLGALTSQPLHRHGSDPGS

Take `Cc1ccccc1Oc1ncnc2sccc12` [Compound 1b, 4-(o-Tolyloxy)thieno[2,3-d]pyrimidine]: the “allosteric MRGPRX1 activator activity” value in [1] was “active allosteric MRGPRX1 activator”.
With `CCOc1ccccc1NC(=O)c1ccccc1NS(=O)(=O)C1CC1` [ML382, 2-[(Cyclopropylsulfonyl)amino]-N-(2-ethoxyphenyl)benzamide], the “pain hypersensitivity after injury” value in data set [2] (intrathecal injection) is recorded as “inhibit pain hypersensitivity after injury”. Besides, in [2] (systemic administration), the itch side effects entry is reported as “did not elicit itch side effects”.
For the compound `Cc1sc2ncnc(Oc3ccccc3F)c2c1C` [Compound 1f, 4-(2-Fluorophenoxy)-5,6-dimethylthieno[2,3-d]pyrimidine], the major metabolite identification entry in data set [3] is on record as “insertion of an oxygen atom into the parent compound”.
As to `CC(C)(C)c1sc2ncnc(Oc3ccccc3OC(F)(F)F)c2c1-c1ccc(Cl)c(Cl)c1` [Compound 1t, 6-tert-butyl-5-(3,4-dichlorophenyl)-4-(2-(trifluoromethoxy)phenoxy)thieno[2,3-d]pyrimidine], the intrinsic agonist activity entry in [4] is listed as “no intrinsic agonist activity”. Besides, the “Cmax in the spinal cord relative to the EC50 value” in data set [5] (100 mg/kg po) is listed as “more than 40 fold”. Also, the Cmax in [5] (brain, 100 mg/kg po) stood at 0.82 ± 0.05 nmol·h/g; in data set [5] (setting [14]), 4.60 ± 0.60 nmol·h/g. Also, the Kp in [5] (brain/plasma, brain, 100 mg/kg po) turned out to be 0.022; in [5] (spinal cord/plasma, spinal cord, 100 mg/kg po), 0.127. The same compound yielded an AUC0-last in data set [5] (setting [14]) of 13.79 ± 0.14 nmol·h/g. Further, in [6], the “selectivity for MRGPRX1 over MRGPRX2” value is “at least 50 fold”. Besides, the “MRGPRX2 PAM activity” value in [6] (at 5 μM, in presence of EC20 concentration of C48/80) is recorded as “no MRGPRX2 PAM activity”. The “inhibition of 5 of the 44 targets” value in data set [7] is reported as 50−64%. Further, the “inhibition of hERG channel” value in [8] is recorded as “more than 50%”. Also, the “itch side effects (spontaneous scratch bouts)” value in [9] is given as “lack of spontaneous scratch bouts”. For the same compound, in [9] (compared to vehicle), the overt adverse effects result is on record as “no overt adverse effects”. Besides, the “exploratory performance in the open field test” value in data set [10] was “neither compound 1t (100 mg/kg, po) nor vehicle significantly impaired exploratory performance”. In addition, in [11], the “performance on the rotarod test” value is recorded as “no difference in performance on the rotarod test”. The “ipsilateral paw withdrawal latency (PWL) to radiant heat” value is reported as “significantly increased ipsilateral PWLs from pre-drug level” in [12] (1 and 2 hours post-drug on day 12 post-injury); “significantly increased ipsilateral PWLs from pre-drug level” in [12] (2 hours post-drug on day 26 post-injury). Also, the “contralateral hind paw PWL” value in [12] (after drug treatment) was “no significant change of PWLs”.
As to `Cc1sc2ncnc(Oc3ccccc3)c2c1C` [Compound 1c, 5,6-Dimethyl-4-phenoxythieno[2,3-d]pyrimidine], in data set [13], the “fold loss in potency compared to 1b” value is reported as 4 fold.

Source of the values: paper PMC9176367 (Journal of medicinal chemistry, 2022).
